Source: PubChem
proKLK7 act: proKLK7 (human) activation, primary screen | P49862 | purified proKLK7, EDANS-DABCYL substrate fluorescence; 100% is mature enzyme control, 0% vehicle | activation, % at 7 µM | actives 0.9% (n = 370,000) | AID 652039;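 active means activation above the mean of all tested compounds plus 3 SD, computed per campaign excluding outliers beyond control limits, cut at about 13% in these data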
Target sequence (P49862 whole entry, looked up): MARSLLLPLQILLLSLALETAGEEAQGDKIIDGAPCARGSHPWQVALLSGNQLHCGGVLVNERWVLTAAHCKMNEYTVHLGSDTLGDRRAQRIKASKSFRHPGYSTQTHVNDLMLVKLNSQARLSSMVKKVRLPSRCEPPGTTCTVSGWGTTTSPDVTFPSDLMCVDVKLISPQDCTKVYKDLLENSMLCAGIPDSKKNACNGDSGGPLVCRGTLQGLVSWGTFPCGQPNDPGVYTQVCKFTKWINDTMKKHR
CendR NRP1 mod: alters CendR peptide binding to human NRP-1 | actives 0.85% (n = 360,000) | inhibition, % at 25 µM | FAM-RPARPAR peptide binding to NRP-1, fluorescence polarization | AID 602438;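 active means inhibition or corrected inhibition above about 18%, plus a signal ratio from 0.5 to 1.5, limit read from the data, passing the limit was not always enough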
CRFBP-R2 agonist: CRF-BP/CRF-R2 complex agonism. activation, % at 13.2 µM. HEK293 CRF-R2/CRF-BP, calcium dye fluorescence (FLIPR); percent of saturating CRF peptide response. actives 0.46% (n = 350,000);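 active means activation of at least 50%, plus an integration ratio under a set limit after plate pattern correction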;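 further: plate controls were neutral control wells without compound for no effect and CRF at EC100 for full effect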
CRFR2-BP antag: CRF-BP/CRF-R2 complex antagonism. HEK293 CRF-R2/CRF-BP, CRF-induced calcium fluorescence. inhibition, % at 11.8 µM. actives 0.59% (n = 350,000). AID 588475;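 active means inhibition of the ligand-induced calcium signal above about 50% at the single tested concentration, limit read from the data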
Tn7 DDE FP: disrupts Tn7 cyclic peptide binding to fibrin D-Dimer-E complex; inhibition, % at 8.3 µM; P02675; AID 720508; actives 0.13% (n = 370,000); FP displacement of FITC-Tn7 peptide from fibrin DD(E); 0% = median of compound wells per plate;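 active means inhibition above the mean of compounds falling within the control limits plus 3 SD of them, cut at about 14% in these data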;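 further: 0% = plate median of compound wells and 100% = 10 µM Aha-Tn7 peptide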
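assay system = human clot-derived fibrin DD(E) complex | quantity = Fibrin-DD(E) at 2 µM final | timing = 10 min preincubation, 3 h with tracer, room temperature | signal = fluorescence polarization | measure = percent inhibition | benchmarks = high control wells with 10 µM unlabelled Aha-Tn7 peptide (full inhibition) | replicates = singlicate testing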
Tn6 DDE FP: DD(E)-Tn6 binding inhibition, primary FP screen | P02675 | Fibrin DD(E) TRITC-Tn6 fluorescence polarization displacement | inhibition, % at 8.3 µM | actives 0.21% (n = 370,000) | AID 720509;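 active means inhibition above a per-campaign cutoff: mean of compounds within control limits plus 3 SD, cut at about 15% in these data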;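 further: 0% = median of all compound wells on the plate and 100% = blocking peptide control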
* = called active by the depositor; · = no result given; + = active, no number. An excerpt weighted towards active compounds, which were near 2.9% of everything screened.

SMILES	proKLK7 act	CendR NRP1 mod	CRFBP-R2 agonist	CRFR2-BP antag	Tn7 DDE FP	Tn6 DDE FP
CCNc1c([N+](=O)[O-])ncn1C	-0.6	31.5*	-0.7	-15.4	0.5	3.7
COc1ccc(Cl)cc1NC(=O)c1ccoc1C	-0.2	-7.0	-1.6	80.3*	0.0	-2.2
Cc1cccc(N2CCN(C(=O)CCc3nc4ccccc4c(=O)[nH]3)CC2)c1C	0.0	-1.6	-4.8	74.3*	1.5	4.2
COc1ccccc1-c1ccc(SCc2cccc(F)c2)nn1	0.1	-10.3	0.0	53.4*	6.9	8.7
COC(=O)[C@]12C[C@H](CC(=O)NCCC(C)C)C(=O)N(CCc3ccc(OC)c(OC)c3)C1=C[C@H](C(C)C)O[C@@H]2C1CC1	0.2	·	·	·	-0.3	3.8
O=S(=O)(/N=C(\c1ccc(F)cc1)N1CCOCC1)c1ccccc1	0.4	-6.4	50.0*	-21.3	2.2	1.6
CCn1c(=O)n(CC(=O)N2CCOCC2)c(=O)c2ccccc21	0.0	·	·	·	-0.4	-2.2
COC(=O)c1ccc(C)c(NC(=O)Cc2coc3cc(OC)ccc23)c1	-0.2	31.7*	-1.0	31.7	-5.6	6.9
NC(=O)N1c2ccccc2C=Cc2ccccc21	-0.6	0.6	0.8	23.1	10.1	-5.1
CN(C)c1ccc(/C=C/c2ccc3c4ccccc4ccc3[n+]2-c2ccccc2)cc1	5.7	-78.3	0.0	18.8	8.8	+
Nc1ccc(F)c(CN2CCN(c3ncc(Cc4ccccc4)cn3)CC2)c1	0.5	·	·	·	6.5	3.6
CCCCn1c(N)c(N(CCOC)C(=O)COC(=O)/C=C/c2ccc(Br)cc2)c(=O)[nH]c1=O	-0.7	22.7*	0.2	1.8	-1.6	-13.0
O=C(/C=C/c1cccc(F)c1)Nc1nccs1	-0.2	8.7	0.4	-1.9	-6.2	-3.5
O=C(Nc1ccc(S(=O)(=O)C(F)F)cc1)c1ccc2c(=O)n3c(nc2c1)CCC3	0.7	-4.3	2.6	-1.7	-2.4	-3.2
Nc1ccn(CC(=O)NCc2ccc3c(c2)OCO3)c(=O)n1	0.4	21.1*	0.7	2.0	5.4	1.5
COc1ccc(-n2c(SCC(=O)c3ccc4ccccc4c3)nnc2-c2ccccc2)cc1	-0.9	·	·	·	1.2	-10.5
Fc1ccc(CNC(=S)NC2CCCC2)cc1	0.0	32.0*	-0.3	8.2	-3.3	1.1
Cc1cc(C)c(OCCN(C)Cc2ccccc2)c(Br)c1	-0.3	-18.3	-0.2	86.8*	-3.3	-5.2
N[C@@H](Cc1ccc(O)cc1)c1nnc([C@H](CO)NC(=O)C2CCNCC2)o1	0.6	21.8*	0.3	-3.5	0.5	-0.4
COc1ccc(CC(=O)Nc2ccc(C)cc2S(=O)(=O)N2CCOCC2)cc1OC	-0.1	·	·	·	2.5	2.3
Cc1cc(N2CCCC2)ccc1/C=C1\NC(=S)N(C)C1=O	-0.4	-41.9	169.5*	-197.1	-11.2	-6.9
O=C(Nc1ccc(N2CCN(c3ccccc3)CC2)c(F)c1)C1CC1	-0.6	3.9	0.6	58.2*	-1.3	1.6
Cc1ccc(C(=O)Nc2cccnc2Cl)cc1Cl	-0.2	2.7	-0.8	5.1	2.5	1.6
COc1ccc(N2C(=O)c3n[nH]c(C)c3C2c2ccccc2)cc1 (stereo not drawn)	0.3	·	·	·	-5.5	-1.0
CCC(Sc1nc2n[nH]c(C)c2c(=N)n1-c1cccc(Cl)c1)C(=O)NCCOC (stereo not drawn)	0.4	28.9*	-1.0	6.4	-0.1	0.4
SMILES	proKLK7 act	CendR NRP1 mod	CRFBP-R2 agonist	CRFR2-BP antag	Tn7 DDE FP	Tn6 DDE FP
CCOc1ccc(CCN2C(=S)N([C@@H](Cc3ccccc3)CN3CCC[C@@H]3CN3C(=S)NC[C@@H]3Cc3ccc(O)cc3)C[C@@H]2CC(C)C)cc1	-0.8	18.6*	·	·	-3.3	-5.6
COc1ccc(S[C@]2(C(=O)N3CCOCC3)CC(=O)N(C(=O)C3CC3)[C@@H]2c2ccc(OC)cc2)cc1	0.1	·	·	·	-3.5	3.8
Cc1ccc(C(=O)Nc2ncc([N+](=O)[O-])s2)cc1	-0.2	-3.6	58.4*	18.5	1.4	5.1
CNC12CCc3cc(OC)c(OC)c(c31)-c1cc3c(cc1C2)OCO3 (stereo not drawn)	-2.5	·	·	·	-3.3	-15.0
O=c1oc2c(CN3CCOCC3)c(O)ccc2c2ccccc12	1.1	15.5	0.3	-9.6	3.7	2.8
COC(=O)[C@]12C[C@H](CC(=O)NCc3cccc(C(F)(F)F)c3)C(=O)N(Cc3cccc4ccccc34)C1=C[C@H](C(C)(C)C)O[C@@H]2C	-0.8	·	·	·	-1.6	7.8
